pIC50: −log10 of the molar value. Calls of active or inactive are those of the source. The rule behind the calls is not given here.
Legend:
[1] = Toxicity in BALB/c mouse xenografted with mouse 4T1 cells assessed as decrease in body weight at 5.7 mg/kg,iv administrated with doxorubicin combination once per week for 4 weeks; assay type: organism-based; conditions: in vivo, 672 h
Summary of the method: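 4T1 mammary fat-pad model in BALB/c mice. Doxorubicin (4 mg/kg) was given alone or co-administered with the conjugate or its parent taxane, with iv saline vehicle. Readouts were body weight, tumour volume, tumour weight, lung metastatic nodules and lung metastasis score. Mean ± SEM, n = 10; ANOVA and Student's t test.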

[2] = Toxicity in BALB/c mouse xenografted with human HCT-116 cells assessed as body weight loss at 5.7 mg/kg,iv administrated once per week for 3 weeks; assay type: organism-based; conditions: in vivo, 504 h
Summary of the method: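 Nude BALB/c nu/nu mice received subcutaneous human tumour cells into the right flank. Dosing started at mean tumour volume of 100–120 mm3, iv once weekly for 3 weeks; the taxane arm was an equimolar control. Body weight and overt side effects were monitored. Mean ± SEM, n = 8.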

[3] = tested on: 4T1; assay: Antitumor activity against mouse 4T1 cells implanted in BALB/c mouse assessed as decrease in spleen MDSC cells at 5.7 mg/kg,iv administrated in presence of compound 5b measured after 28 days (reference value: 38%); assay type: functional; set-up: scale not given: the % may be the effect or the level left; conditions: time 28 day
Summary of the method: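 Splenocytes taken from 4T1 fat-pad tumor-bearing BALB/c mice after 28 days of tumor growth with weekly iv dosing. Cells stained with anti-CD11b PE and anti-Gr-1 FITC, and the Gr-1+CD11b+ percentage scored by flow cytometry. Eight mice per treated group, five naive. Mean ± SEM.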

[4] = tested on: 4T1; assay: Antitumor activity against mouse 4T1 cells implanted in BALB/c mouse assessed as decrease in spleen MMP2 expression level at 5.7 mg/kg,iv administrated once per week for 4 weeks by western blot assay; assay type: functional, organism-based
Summary of the method: (§1)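 4T1 cells injected into mammary fat pads of BALB/c mice. Saline vehicle or test article given iv once weekly for 4 weeks. Spleen, lung and tumor lysates immunoblotted for MMP2/MMP9 with β-actin as loading control. Bands averaged over five mice per group, representative of two independent experiments.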

[5] = tested on: 4T1; assay: Antitumor activity against mouse 4T1 cells implanted in BALB/c mouse assessed as decrease in lung MMP2 expression level at 5.7 mg/kg,iv administrated once per week for 4 weeks by western blot assay; assay type: functional, organism-based; summary of the method: as §1
[6] = tested on: 4T1; assay: Antitumor activity against mouse 4T1 cells implanted in BALB/c mouse assessed as decrease in tumor MMP2 expression level at 5.7 mg/kg,iv administrated once per week for 4 weeks in presence of MDA-205 by western blot assay; assay type: functional, organism-based; summary of the method: as §1
[7] = Drug excretion in rat feces at 4 mg/kg,iv measured upto 72 hrs; assay type: ADME, organism-based; conditions: faeces, read-out: Drug excretion
[8] = Prodrug conversion in mouse tumor implanted with mouse 4T1 cells assessed as half life of docetaxel at 4 mg/kg,iv measured upto 72 hrs; assay type: ADME, organism-based, Neoplasm; conditions: in vivo
[9] = Drug distribution in rat adrenal gland at 4 mg/kg,iv measured by 0.25 hrs; assay type: ADME, organism-based; conditions: in vivo
Summary of the method: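 Rats received 4 mg/kg iv. Parent drug and released docetaxel were assayed in tissues and plasma from the first sampling at 0.25 h to 24 h. The lower limit of quantitation was 200 ng/g.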

[10] = Volume of distribution at steady state in female rat at 8 mg/kg,iv measured upto 24 hrs; assay type: ADME, organism-based; conditions: in vivo, read-out: Vdss
[11] = Volume of distribution at steady state in male rat at 8 mg/kg,iv measured upto 24 hrs; assay type: ADME, organism-based; conditions: in vivo, read-out: Vdss
[12] = Half life in male Beagle dog at 2 mg/kg,iv measured upto 24 hrs; assay type: ADME, organism-based, Canis lupus familiaris; conditions: in vivo
[13] = Half life in male rat at 8 mg/kg,iv measured upto 24 hrs; assay type: ADME, organism-based; conditions: in vivo
[14] = MRT (0 to infinity) in Beagle dog at 4 mg/kg,iv measured upto 24 hrs; assay type: ADME, organism-based, Canis lupus familiaris; conditions: in vivo
[15] = MRT (0 to infinity) in Beagle dog at 2 mg/kg,iv measured upto 24 hrs; assay type: ADME, organism-based, Canis lupus familiaris; conditions: in vivo
[16] = MRT (0 to infinity) in male rat at 4 mg/kg,iv measured upto 24 hrs; assay type: ADME, organism-based; conditions: in vivo
[17] = AUC (0-infinity) in Beagle dog at 4 mg/kg,iv measured upto 24 hrs; assay type: ADME, organism-based, Canis lupus familiaris; set-up: time < 24 hrs, dose 4 mg/kg, route iv; conditions: in vivo
Summary of the method: (§2)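 Single iv dose: rats 2, 4 or 8 mg/kg by intravenous injection; Beagle dogs 1, 2 or 4 mg/kg by intravenous infusion. Plasma concentration–time data were analysed by sex and pooled. Reported parameters: Cmax, Tmax, AUC0−t, AUC0−∞, MRT0−∞, t1/2, CL, Vss, given as mean ± SD.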

[18] = AUC (0-t) in Beagle dog at 4 mg/kg,iv measured upto 24 hrs; assay type: ADME, organism-based, Canis lupus familiaris; set-up: dose 4 mg/kg, time < 24 hrs, route iv; conditions: in vivo; summary of the method: as §2
[19] = AUC (0-t) in Beagle dog at 2 mg/kg,iv measured upto 24 hrs; assay type: ADME, organism-based, Canis lupus familiaris; set-up: time < 24 hrs, dose 2 mg/kg, route iv; conditions: in vivo; summary of the method: as §2
[20] = AUC (0-t) in male Beagle dog at 2 mg/kg,iv measured upto 24 hrs; assay type: ADME, organism-based, Canis lupus familiaris; set-up: dose 2 mg/kg, time < 24 hrs, route iv; conditions: in vivo; summary of the method: as §2
[21] = tested on: 4T1; assay: Synergistic antitumor activity against mouse 4T1 cells xenografted with BALB/c mouse assessed as decrease in lung metastasis at 10 mg/kg,iv administrated in combination with doxorubicin once per week for 4 weeks; assay type: functional, organism-based
[22] = tested on: 4T1; assay: Antitumor activity against mouse 4T1 cells xenografted with BALB/c mouse assessed as inhibition of tumor growth at 10 mg/kg,iv administrated once per week for 4 weeks; assay type: functional; conditions: 4T1, 672 h
Summary of the method: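 4T1 cells injected into the mammary fat pad of BALB/c mice; iv saline vehicle or 5, 10 or 20 mg/kg once weekly for 4 weeks; body weight, tumour volume, tumour weight, lung metastatic nodule count and metastasis score recorded; n = 10, mean ± SEM, ANOVA and Student's t test.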

[23] = Toxicity in BALB/c mouse xenografted with human HCT-116 cells assessed as side effects at 10 mg/kg,iv administrated once per week for 3 weeks; assay type: organism-based; conditions: in vivo, 504 h
[24] = Drug metabolism in rat hepatocytes assessed as MDA-205 metabolite formation at 20 uM incubated for 180 mins; assay type: ADME, cell-based, Hepatocyte; conditions: 3 h
[25] = Drug metabolism in monkey hepatocytes assessed as MDA-205 metabolite formation at 20 uM incubated for 180 mins; assay type: ADME, cell-based, Macaca mulatta, Hepatocyte; conditions: rhesus monkey, 3 h
[26] = Stability in human plasma assessed as compound remaining at 1 uM incubated for 6 hrs; assay type: ADME, cell-free
[27] = Stability in dog plasma assessed as compound remaining at 40 uM incubated for 6 hrs; assay type: ADME, cell-free, Canis lupus familiaris
[28] = tested on: OVCAR-3; assay: Antiproliferative activity against human OVCAR-3 cells assessed inhibition of cell growth incubated for 72 hrs by SRB assay; assay type: functional, cell-based; conditions: OVCAR-3, 72 h
[29] = tested on: 4T1; assay: Antitumor activity against mouse 4T1 cells implanted in BALB/c mouse assessed as decrease in lung MMP9 expression level at 5 to 20 mg/kg,iv administrated once per week for 4 weeks by western blot assay; assay type: functional, organism-based; conditions: dose 5-20 mg/kg
Summary of the method: (§3)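 4T1 fat-pad model in BALB/c mice, iv once weekly for 4 weeks; MMP9, MMP2 and NOD1 in spleen, lung and tumour by western blot, β-actin loading control; bands averaged over five mice per group, representative of two independent experiments.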

[30] = tested on: 4T1; assay: Antitumor activity against mouse 4T1 cells implanted in BALB/c mouse assessed as decrease in tumor MMP2 expression level at 5 to 20 mg/kg,iv administrated once per week for 4 weeks by western blot assay; assay type: functional, organism-based; conditions: dose 5-20 mg/kg; summary of the method: as §3
[31] = tested on: 4T1; assay: Antitumor activity against mouse 4T1 cells implanted in BALB/c mouse assessed as decrease in tumor MMP9 expression level at 5 to 20 mg/kg,iv administrated once per week for 4 weeks by western blot assay; assay type: functional, organism-based; conditions: dose 5-20 mg/kg; summary of the method: as §3

With `CC(=O)O[C@@]12CO[C@@H]1C[C@H](O)[C@@]1(C)C(=O)[C@H](O)C3=C(C)[C@@H](OC(=O)[C@H](O)[C@@H](NC(=O)OC(C)(C)C)c4ccccc4)C[C@@](O)([C@@H](OC(=O)c4ccccc4)[C@H]21)C3(C)C` [DOCETAXEL ANHYDROUS] the Activity [1] was “Toxic”, the Activity [2] was “Non-Toxic” and the Activity [3] was 32.1%. For the same compound, the Activity [4] was “inactive”, the Activity [5] was “inactive” and the Activity [6] was “inactive”.

For `CC(=O)O[C@@]12CO[C@@H]1C[C@H](O)[C@@]1(C)C(=O)[C@H](O)C3=C(C)[C@@H](OC(=O)[C@H](OC(=O)CCC(=O)NCCCC[C@H](NC(=O)CC[C@@H](NC(=O)[C@H](C)NC(=O)/C=C/c4ccc(F)cc4Cl)C(N)=O)C(=O)O)[C@@H](NC(=O)OC(C)(C)C)c4ccccc4)C[C@@](O)([C@@H](OC(=O)c4ccccc4)[C@H]21)C3(C)C`, the dose excreted at 72 h [7] was 69.9%, the t1/2 [8] was 59 h and the Drug uptake [9] was “Active”. It also gave a Vd [10] of 0.095 L/kg, a Vd [11] of 0.096 L/kg and a half-life [12] of 30.2 min. The half-life [13] was 21.4 min, the MRT inf [14] was 20.3 min and the MRT inf [15] was 14.2 min. The MRT inf [16] was 22.5 min, the AUC(0-inf) [17] was 17300 ng·h/mL and the AUC(0-t) at 24 h [18] was 17200 ng·h/mL. The AUC(0-t) at 24 h [19] was 5900 ng·h/mL, the AUC(0-t) at 24 h [20] was 4840 ng·h/mL and the Activity [21] was “Active”. For the same compound, the inhibition in vivo at 10 mg/kg [22] was 37%, the Activity [23] was “Non-Toxic” and the Drug metabolism [24] was “Metabolite_Detected”. The Drug metabolism [25] was “Metabolite_Detected”, the Stability [26] was “Stable” and the Stability [27] was “Stable”. For the same compound, the pIC50 [28] was 7.79, the Activity [29] was “Active” and the Activity [30] was “inactive”. For the same compound, the Activity [31] was “inactive”.
